Measurements reported in ChEMBL document CHEMBL1159121, “Synthesis, in vitro structure-activity relationship, and in vivo studies of 2-arylthiazolidine-4-carboxylic acid amides as anticancer agents” (Bioorg Med Chem, 2010).

System: A-375
Experiment: Antitumor activity against human A375 cells xenografted in athymic nude mouse assessed as tumor growth inhibition at 60 mg/kg, ip once daily administered 7 days after inoculation for 22 days
Type: functional
Parameters: scale not given: the % may be the effect or the level left
Conditions: route intraperitoneal
Summary of the method: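 Male athymic nude mice, 4–5 weeks old, injected subcutaneously in the right flank with A375 cells (5 × 10^7/mL, 100 μL, 1:1 Matrigel). Grouped at about 150 mm3 (~day 7), n = 8. DTIC in saline given ip once daily. Caliper volume a×b²×0.5 measured twice weekly; % reduction 100×[(T–T0)/(C–C0)] at day 22. Body weight monitored.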

With `CCCCCCCCCCCCCCCCNC(=O)[C@@H]1CSC(c2ccc(NC(C)=O)cc2)N1` (mixture of isomers) as the molecule, how does the Activity read?
The Activity was 42%.
